Experimental data reported in ChEMBL document CHEMBL1926607 (J Med Chem, 2011).

Legend:
[1] = biological target: T1, 5-hydroxytryptamine receptor 1A (Rattus norvegicus, UniProt P19327); assay: Displacement of [3H]-8-OH-DPAT from 5-HT1A receptor in Sprague-Dawley albinus rat cerebral cortex membranes after 15 mins; assay type: cell membranes, Membrane
T1 sequence (P19327 whole entry): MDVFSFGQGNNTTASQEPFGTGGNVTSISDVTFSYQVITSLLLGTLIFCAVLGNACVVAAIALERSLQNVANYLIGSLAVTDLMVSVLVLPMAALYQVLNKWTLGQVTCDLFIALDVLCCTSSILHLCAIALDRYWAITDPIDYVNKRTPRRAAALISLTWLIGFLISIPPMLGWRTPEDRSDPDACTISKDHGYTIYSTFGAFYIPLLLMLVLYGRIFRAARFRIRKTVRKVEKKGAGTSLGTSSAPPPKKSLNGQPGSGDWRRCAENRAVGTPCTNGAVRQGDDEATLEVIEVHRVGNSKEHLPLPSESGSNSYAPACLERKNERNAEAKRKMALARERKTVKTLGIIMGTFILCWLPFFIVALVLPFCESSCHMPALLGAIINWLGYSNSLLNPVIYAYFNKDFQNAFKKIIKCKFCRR

[2] = biological target: T2, 5-hydroxytryptamine receptor 1A (Homo sapiens) (UniProt P08908); assay: Agonist activity at human 5HT1A receptor expressed in human HeLa cells assessed as inhibition of forskolin-stimulated cAMP production pretreated 20 mins before forskolin challenge measured after 2 hrs by RIA relative to control; assay type: functional, cell-based
T2 sequence (whole entry): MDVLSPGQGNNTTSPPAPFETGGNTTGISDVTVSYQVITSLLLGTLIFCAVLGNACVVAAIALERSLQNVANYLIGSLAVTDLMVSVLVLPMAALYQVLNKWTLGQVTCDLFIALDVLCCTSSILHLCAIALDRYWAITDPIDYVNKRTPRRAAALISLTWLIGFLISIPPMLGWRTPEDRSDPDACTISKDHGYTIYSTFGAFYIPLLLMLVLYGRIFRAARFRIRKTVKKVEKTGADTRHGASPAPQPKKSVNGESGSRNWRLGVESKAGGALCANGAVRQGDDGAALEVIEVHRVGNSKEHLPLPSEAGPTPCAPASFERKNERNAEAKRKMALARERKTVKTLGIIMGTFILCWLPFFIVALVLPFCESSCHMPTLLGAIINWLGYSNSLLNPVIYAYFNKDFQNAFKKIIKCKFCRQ

[3] = biological target: T3, 5-hydroxytryptamine receptor 1A (Homo sapiens, UniProt P08908); assay: Agonist activity at human 5HT1A receptor expressed in human HeLa cells assessed as inhibition of forskolin-stimulated cAMP production […] measured after 2 hrs by RIA; assay type: functional, cell-based
T3 sequence (P08908 whole entry): T2 sequence (whole entry)
Summary of the method: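 HeLa cells stably expressing the h5-HT1AR, grown in DMEM with 2 mM glutamine, 1 mM pyruvate and 10% heat-inactivated FCS, and used after 2–3 days at about 7.5 × 10^4 cells/well. After a PBS wash, cells were incubated 10 min in PBS with 0.5 mM isobutylmethylxanthine and 10 μM forskolin, with or without compound. The reaction was stopped with ice-cold ethanol, extracted 2 h and lyophilized; cAMP was measured by RIA.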

[4] = biological target: 5-hydroxytryptamine receptor 2A (Rattus norvegicus, UniProt P14842); assay: Displacement of [3H]ketanserin from 5HT2A receptor in Sprague-Dawley albinus rat frontal cortex membranes after 15 mins; assay type: cell membranes, Membrane
5-hydroxytryptamine receptor 2A, sequence (P14842 whole entry): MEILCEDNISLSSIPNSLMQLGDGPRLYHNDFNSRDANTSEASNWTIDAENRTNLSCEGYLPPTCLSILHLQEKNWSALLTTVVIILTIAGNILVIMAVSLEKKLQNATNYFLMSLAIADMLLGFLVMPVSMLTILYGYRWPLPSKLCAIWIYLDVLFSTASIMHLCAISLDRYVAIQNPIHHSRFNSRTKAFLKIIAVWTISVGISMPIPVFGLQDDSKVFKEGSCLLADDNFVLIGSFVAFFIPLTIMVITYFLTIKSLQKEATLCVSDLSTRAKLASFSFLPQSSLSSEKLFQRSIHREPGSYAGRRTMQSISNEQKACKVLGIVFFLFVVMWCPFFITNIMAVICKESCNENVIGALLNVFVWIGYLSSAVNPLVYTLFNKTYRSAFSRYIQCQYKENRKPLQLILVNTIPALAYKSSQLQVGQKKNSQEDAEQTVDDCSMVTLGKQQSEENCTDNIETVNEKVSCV
Summary of the method: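 Rat frontal cortex membranes (male Sprague–Dawley, 180–200 g). Nonspecific binding was set with 1 μM cinanserin.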

[5] = biological target: 5-hydroxytryptamine receptor 7 (Rattus norvegicus, UniProt P32305); assay: Displacement of [3H]-5-CT from 5HT7 receptor in Sprague-Dawley albinus rat hyphalamic membranes after 120 mins; assay type: cell membranes, Membrane
5-hydroxytryptamine receptor 7, sequence (P32305 whole entry): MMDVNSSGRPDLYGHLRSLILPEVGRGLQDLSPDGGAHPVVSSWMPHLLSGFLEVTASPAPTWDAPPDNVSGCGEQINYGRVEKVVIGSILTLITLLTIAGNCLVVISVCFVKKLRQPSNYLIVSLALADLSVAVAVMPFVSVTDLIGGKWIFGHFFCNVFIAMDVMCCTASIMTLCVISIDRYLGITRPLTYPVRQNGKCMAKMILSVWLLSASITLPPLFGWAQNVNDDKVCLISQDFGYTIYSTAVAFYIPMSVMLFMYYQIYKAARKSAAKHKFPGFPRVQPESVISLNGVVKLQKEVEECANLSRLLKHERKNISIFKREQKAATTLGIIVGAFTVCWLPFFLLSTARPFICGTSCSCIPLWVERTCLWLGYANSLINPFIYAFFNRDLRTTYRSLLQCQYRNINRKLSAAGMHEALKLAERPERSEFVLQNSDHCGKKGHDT

[6] = biological target: D(2) dopamine receptor (Rattus norvegicus, UniProt P61169); assay: Displacement of [3H]spiperone from dopamine D2 receptor in Sprague-Dawley albinus rat striatal membranes after 15 mins; assay type: cell membranes, Membrane
D(2) dopamine receptor, sequence (P61169 whole entry): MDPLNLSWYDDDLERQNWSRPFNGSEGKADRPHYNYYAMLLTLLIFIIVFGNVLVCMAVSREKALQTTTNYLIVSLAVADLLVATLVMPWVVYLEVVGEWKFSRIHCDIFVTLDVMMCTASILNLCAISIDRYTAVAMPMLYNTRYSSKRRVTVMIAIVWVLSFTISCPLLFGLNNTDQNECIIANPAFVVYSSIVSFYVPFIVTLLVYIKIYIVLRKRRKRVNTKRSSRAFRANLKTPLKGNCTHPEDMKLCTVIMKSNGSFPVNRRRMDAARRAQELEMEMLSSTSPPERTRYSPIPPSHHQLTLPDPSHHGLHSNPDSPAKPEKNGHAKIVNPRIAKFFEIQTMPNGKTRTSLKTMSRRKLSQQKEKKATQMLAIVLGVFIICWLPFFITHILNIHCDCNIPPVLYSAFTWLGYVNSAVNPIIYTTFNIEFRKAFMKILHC

[7] = biological target: T4, 5-hydroxytryptamine receptor 3A (Rattus norvegicus, UniProt P35563); assay: Displacement of [3H]-LY278584 from 5HT3 receptor in Sprague-Dawley albinus rat cerebral cortex membranes after 30 mins; assay type: cell membranes, Membrane
T4 sequence (P35563 whole entry): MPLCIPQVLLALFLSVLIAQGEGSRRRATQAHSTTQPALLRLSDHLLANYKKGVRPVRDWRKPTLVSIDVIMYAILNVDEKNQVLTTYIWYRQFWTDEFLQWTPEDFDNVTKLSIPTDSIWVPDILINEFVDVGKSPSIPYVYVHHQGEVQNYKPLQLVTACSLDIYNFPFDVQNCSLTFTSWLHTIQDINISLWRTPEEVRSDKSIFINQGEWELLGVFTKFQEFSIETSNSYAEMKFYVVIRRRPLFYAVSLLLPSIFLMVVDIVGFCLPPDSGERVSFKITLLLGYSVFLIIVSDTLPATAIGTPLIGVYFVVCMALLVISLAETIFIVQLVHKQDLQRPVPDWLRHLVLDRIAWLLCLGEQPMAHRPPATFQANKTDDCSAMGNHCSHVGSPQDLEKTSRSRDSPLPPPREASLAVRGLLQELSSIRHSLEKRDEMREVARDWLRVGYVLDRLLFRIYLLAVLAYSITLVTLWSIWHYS

[8] = biological target: T5, Adrenergic receptor alpha-1 (Rattus norvegicus, UniProt P15823+P23944+P43140); assay: Displacement of [3H]prazosin from alpha1 adrenoceptor in Sprague-Dawley albinus rat cerebral cortex membranes after 30 mins; assay type: cell membranes, Membrane
T5 sequence (P15823 whole entry): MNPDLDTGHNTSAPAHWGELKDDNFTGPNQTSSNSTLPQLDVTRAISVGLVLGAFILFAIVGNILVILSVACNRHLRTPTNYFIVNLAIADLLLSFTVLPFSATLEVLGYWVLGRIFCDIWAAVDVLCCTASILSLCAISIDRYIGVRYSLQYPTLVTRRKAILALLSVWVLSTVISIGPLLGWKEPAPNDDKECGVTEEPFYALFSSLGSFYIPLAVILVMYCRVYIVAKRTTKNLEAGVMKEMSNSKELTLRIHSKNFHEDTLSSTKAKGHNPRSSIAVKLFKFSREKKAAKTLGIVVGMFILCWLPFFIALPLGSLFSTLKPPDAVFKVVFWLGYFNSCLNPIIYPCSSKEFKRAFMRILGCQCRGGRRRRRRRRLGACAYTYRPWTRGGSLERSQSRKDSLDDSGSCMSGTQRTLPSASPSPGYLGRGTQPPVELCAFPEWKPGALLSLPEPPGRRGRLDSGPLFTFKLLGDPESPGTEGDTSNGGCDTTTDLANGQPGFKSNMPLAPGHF
T5 sequence (P23944 whole entry): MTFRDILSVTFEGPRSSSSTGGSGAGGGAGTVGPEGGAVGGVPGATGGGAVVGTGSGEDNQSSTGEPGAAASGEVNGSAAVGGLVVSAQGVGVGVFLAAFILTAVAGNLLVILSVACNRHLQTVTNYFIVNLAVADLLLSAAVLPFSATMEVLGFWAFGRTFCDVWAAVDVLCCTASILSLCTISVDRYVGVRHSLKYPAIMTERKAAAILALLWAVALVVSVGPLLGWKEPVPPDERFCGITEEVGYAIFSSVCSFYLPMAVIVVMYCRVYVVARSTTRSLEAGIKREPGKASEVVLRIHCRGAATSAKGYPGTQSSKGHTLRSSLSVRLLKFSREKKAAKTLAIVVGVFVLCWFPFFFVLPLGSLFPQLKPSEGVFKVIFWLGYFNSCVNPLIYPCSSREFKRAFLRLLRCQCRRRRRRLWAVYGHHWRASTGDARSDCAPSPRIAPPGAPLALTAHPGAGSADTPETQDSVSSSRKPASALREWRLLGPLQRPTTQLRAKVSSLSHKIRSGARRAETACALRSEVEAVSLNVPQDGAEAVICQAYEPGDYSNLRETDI
T5 sequence (P43140 whole entry): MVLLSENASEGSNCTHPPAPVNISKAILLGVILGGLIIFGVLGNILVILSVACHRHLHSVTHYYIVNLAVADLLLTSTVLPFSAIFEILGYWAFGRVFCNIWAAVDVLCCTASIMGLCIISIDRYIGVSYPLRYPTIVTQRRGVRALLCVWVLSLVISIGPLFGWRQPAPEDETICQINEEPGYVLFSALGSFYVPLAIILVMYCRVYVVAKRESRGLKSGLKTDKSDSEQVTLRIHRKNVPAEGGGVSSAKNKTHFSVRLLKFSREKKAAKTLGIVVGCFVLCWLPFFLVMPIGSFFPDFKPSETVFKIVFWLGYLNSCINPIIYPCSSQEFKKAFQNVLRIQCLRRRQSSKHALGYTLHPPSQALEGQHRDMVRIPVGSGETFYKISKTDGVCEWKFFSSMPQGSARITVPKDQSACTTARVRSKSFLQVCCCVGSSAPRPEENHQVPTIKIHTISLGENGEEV
Summary of the method: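 Rat cerebral cortex membranes (about 250 μg protein; male Sprague–Dawley, 180–200 g) in 50 mM Tris-HCl with 10 mM MgCl2, pH 7.4. Incubation was 30 min at 25 °C with 0.2 nM [3H]prazosin and six competitor concentrations. Nonspecific binding was set with 10 μM phentolamine.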

[9] = biological target: 5-hydroxytryptamine receptor 4 (Rattus norvegicus, UniProt Q62758); assay: Displacement of [3H]GR113808 from 5HT4 receptor in Sprague-Dawley albinus rat striatal membranes after 30 mins by scintillation counting; assay type: cell membranes, Membrane
5-hydroxytryptamine receptor 4, sequence (Q62758 whole entry): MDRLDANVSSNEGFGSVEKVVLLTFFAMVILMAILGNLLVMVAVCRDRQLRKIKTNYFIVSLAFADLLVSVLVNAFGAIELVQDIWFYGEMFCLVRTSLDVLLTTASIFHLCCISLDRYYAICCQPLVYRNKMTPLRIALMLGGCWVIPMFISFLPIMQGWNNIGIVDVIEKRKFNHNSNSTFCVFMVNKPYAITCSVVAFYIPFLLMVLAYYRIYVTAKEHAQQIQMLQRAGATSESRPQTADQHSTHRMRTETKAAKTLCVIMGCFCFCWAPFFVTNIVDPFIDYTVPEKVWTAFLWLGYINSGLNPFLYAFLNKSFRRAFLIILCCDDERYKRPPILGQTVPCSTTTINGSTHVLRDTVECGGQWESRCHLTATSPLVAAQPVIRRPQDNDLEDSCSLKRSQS

[10] = Neuroprotective activity in Wistar rat hippocampi primary neuronal cells assessed as protection against oxygen-glucose deprivation induced cell death at 1 uM after 18 hrs by MTT assay; assay type: functional, Hippocampus, Primary neuron
[11] = Neuroprotective activity in Wistar rat hippocampi primary neuronal cells assessed as protection against serum-deprivation induced cell death at 1 uM after 24 hrs by MTT assay; assay type: functional, Hippocampus, Primary neuron
Summary of the method: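 Mixed neuron-glia cultures from E18 Wistar rat hippocampi (Neurobasal plus 10% FCS), used at 11 days in vitro. Medium replaced by saline to withdraw serum; cells held 24 h with compound. Cell survival measured by MTT reduction, expressed as % protection.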

[12] = Neuroprotective activity in Wistar rat hippocampi primary neuronal cells assessed as protection against glutamate-induced cell death at 1 uM treated 30 min before glutamate challenge measured after 22 hrs by MTT assay; assay type: functional, Hippocampus, Primary neuron
Summary of the method: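 E18 fetal Wistar rat hippocampal neurons in neuron-enriched culture (Neurobasal, 2% B27, poly-L-lysine), used at 11 days in vitro. Compound added 30 min before 1 mM glutamate, exposure 22 h. Survival by MTT (mitochondrial dehydrogenase) read-out, reported as % protection.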

Row | SMILES | Ki [1] [µM] | Emax [2] [%] | EC50 [3] [µM] | Ki [4] [µM] | other results
1 | O=C1C2CCCN2C(=O)N1CCCCCNCC1CCc2ccccc2O1 (stereo unspecified) | 0.0129 | 92.5 | 0.157 | > 1 | –
2 | O=C1C2CCCN2C(=O)N1C/C=C/CNCC1CCc2ccccc2O1 (stereo unspecified) | 0.027 | – | – | > 1 | –
3 | O=C1CSC(=O)N1CCCCCCNCC1CCc2ccccc2O1 (stereo unspecified) | – | 87 | 0.0199 | > 1 | –
4 | O=C1C2CCCN2C(=O)N1CCCCNCCc1ccco1 (stereo unspecified) | > 1 | – | – | – | –
5 | O=C1C2CCCN2C(=O)N1CCCCNCc1cccs1 (stereo unspecified) | > 1 | – | – | – | –
6 | O=C1C2CCCN2C(=O)N1CCCCNCc1ccco1 (stereo unspecified) | > 1 | – | – | – | –
7 | Cl.O=C1C2CCCN2C(=O)N1CCCCNCCc1ccc2ccccc2c1 (stereo unspecified) | – | – | – | – | Ki [6]: > 1 µM; Ki [7]: > 1 µM; Ki [8]: 0.099 µM
8 | CCCN(CCC)C1CCc2cccc(O)c2C1 (stereo unspecified) [8-OH-DPAT] | – | – | – | – | Activity [10]: 54%; Activity [11]: 44%; Activity [12]: 37%
9 | O=C1C2CCCN2C(=O)N1CCCCNCCc1ccccc1 (stereo unspecified) | > 1 | – | – | – | –

Further lines, with some results ahead:

Row | Ki [1] [µM] | Emax [2] [%] | EC50 [3] [µM] | Ki [4] [µM] | SMILES | other results
10 | 0.013 | 89.3 | – | > 1 | O=C1C2CSCN2C(=O)N1CCCCNCC1CCc2ccccc2O1 (stereo unspecified) | –
11 | 0.0082 | 94.3 | 0.0233 | > 1 | O=C1C2CCCN2C(=O)N1CCCNCC1CCc2ccccc2O1 (stereo unspecified) | –
12 | 0.0876 | – | – | – | O=C1C2CCCN2C(=O)N1CCCCCCCCNCC1CCc2ccccc2O1 (stereo unspecified) | –
13 | 0.034 | – | – | > 1 | Cl.O=C1C2CCCCN2C(=O)CN1CCCCNCC1CCc2ccccc2O1 (stereo unspecified) | Ki [5]: > 1 µM; Ki [6]: > 1 µM; Ki [7]: > 1 µM; Ki [8]: 0.067 µM; Ki [9]: > 1 µM
14 | 0.0059 | 91.2 | 0.0218 | > 1 | O=C1C2CCCN2C(=O)N1CCCCCCNCC1CCc2ccccc2O1 (stereo unspecified) | –
15 | – | 88.6 | 0.0259 | > 1 | O=C1CSC(=O)N1CCCCCCCCNCC1CCc2ccccc2O1 (stereo unspecified) | –
